This note sets out measurements from ChEMBL document CHEMBL1132970, “Synthesis of N-substituted 4-(4-hydroxyphenyl)piperidines, 4-(4-hydroxybenzyl)piperidines, and (+/-)-3-(4-hydroxyphenyl)pyrrolidines: selective antagonists at the 1A/2B NMDA receptor subtype” (J Med Chem, 2000).

Structures are written as SMILES.

In experiment [1] the target is Glutamate NMDA receptor; Grin1/Grin2c (Rattus norvegicus, UniProt P35439+Q00961). The experiment can be described thus: Inhibitory activity against Xenopus oocytes expressing rat N-Methyl-D-aspartate (NR1A/2C) Receptor subtype. Format: cell-based, Oocyte. Put shortly: (§1)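 Electrophysiology on oocytes expressing each NMDA subunit combination. IC50 from curve fitting of concentration-inhibition data pooled from 1-7 separate experiments.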

In experiment [2] the target is Glutamate NMDA receptor; Grin1/Grin2a (Rattus norvegicus, UniProt P35439+Q00959). Kind of experiment: Inhibitory activity against Xenopus oocytes expressing rat N-Methyl-D-aspartate (NR1A/2A) Receptor subtype. It is filed as cell-based, Oocyte. Put shortly: as §1
Experiment [3] addresses Glutamate NMDA receptor; Grin1/Grin2b (Rattus norvegicus, UniProt P35439+Q00960). Kind of experiment: Inhibitory activity against Xenopus oocytes expressing rat N-Methyl-D-aspartate (NR1A/2B) Receptor subtype. Format: cell-based, Oocyte. Put shortly: as §1
For the next experiment, the species on record is Mus musculus. Kind of experiment: Effective dose for protection against MES seizures in mice. It is filed as functional. In a few lines: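 Male Swiss Webster mice (23-27 g, food and water ad libitum), compound given iv as 5 mg/mL solution in 0.2 M Tris. Seizure protection tested 2 min after dosing; corneal electroshock, rectangular pulses 50 mA, 60-75 Hz, 0.8 ms width, 0.2 s train. Seizure scored as tonic hind-limb extension. ED50 with 95% confidence limits; at least 24 animals per compound.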

The next experiment has as its target D(2) dopamine receptor (Rattus norvegicus, UniProt P61169). The experiment can be described thus: Inhibition of [3H]-raclopride binding at Dopamine receptor D2 in rat brain membranes. It is filed as cell membranes. Put shortly:
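Rat striatal membranes, washed in 50 mM Tris-HCl pH 7.4, assayed in 120 mM NaCl/5 mM KCl/50 mM Tris-HCl pH 7.4. 200 µg membrane protein with 3 nM [3H]raclopride; nonspecific binding with 300 µM sulpiride. Nine concentrations in duplicate; IC50 by sigmoidal curve fit.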

For experiment [4], the target named is T1, Adrenergic receptor alpha-1 (Rattus norvegicus, UniProt P15823+P23944+P43140).
T1 sequence (P15823 whole entry): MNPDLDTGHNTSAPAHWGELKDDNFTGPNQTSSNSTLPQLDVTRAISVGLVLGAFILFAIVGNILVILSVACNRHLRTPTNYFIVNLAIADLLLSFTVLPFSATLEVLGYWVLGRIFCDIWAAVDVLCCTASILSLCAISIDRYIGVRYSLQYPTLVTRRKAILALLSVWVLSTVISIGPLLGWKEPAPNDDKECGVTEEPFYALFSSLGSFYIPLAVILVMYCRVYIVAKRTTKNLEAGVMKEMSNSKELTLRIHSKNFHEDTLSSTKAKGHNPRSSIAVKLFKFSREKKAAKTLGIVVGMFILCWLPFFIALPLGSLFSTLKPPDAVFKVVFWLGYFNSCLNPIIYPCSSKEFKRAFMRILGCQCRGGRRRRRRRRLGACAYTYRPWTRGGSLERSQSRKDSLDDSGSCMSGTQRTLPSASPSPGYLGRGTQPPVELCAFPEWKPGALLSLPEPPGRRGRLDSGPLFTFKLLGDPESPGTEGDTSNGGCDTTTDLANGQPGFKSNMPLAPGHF
T1 sequence (P23944 whole entry): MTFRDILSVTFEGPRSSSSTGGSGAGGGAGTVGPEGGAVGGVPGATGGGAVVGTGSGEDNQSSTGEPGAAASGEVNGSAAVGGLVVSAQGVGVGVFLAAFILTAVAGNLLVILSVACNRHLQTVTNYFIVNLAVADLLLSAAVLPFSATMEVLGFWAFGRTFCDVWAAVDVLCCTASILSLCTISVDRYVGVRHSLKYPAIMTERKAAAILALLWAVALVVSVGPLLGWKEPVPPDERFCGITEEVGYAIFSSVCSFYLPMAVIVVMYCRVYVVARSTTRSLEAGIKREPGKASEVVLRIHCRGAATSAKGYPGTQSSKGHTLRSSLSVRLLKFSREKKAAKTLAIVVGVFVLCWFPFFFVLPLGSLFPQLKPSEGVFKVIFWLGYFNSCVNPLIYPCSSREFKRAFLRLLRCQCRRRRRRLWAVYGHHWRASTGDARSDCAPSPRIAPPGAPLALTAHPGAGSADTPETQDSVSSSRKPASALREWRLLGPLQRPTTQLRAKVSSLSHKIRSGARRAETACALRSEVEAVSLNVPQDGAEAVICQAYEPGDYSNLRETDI
T1 sequence (P43140 whole entry): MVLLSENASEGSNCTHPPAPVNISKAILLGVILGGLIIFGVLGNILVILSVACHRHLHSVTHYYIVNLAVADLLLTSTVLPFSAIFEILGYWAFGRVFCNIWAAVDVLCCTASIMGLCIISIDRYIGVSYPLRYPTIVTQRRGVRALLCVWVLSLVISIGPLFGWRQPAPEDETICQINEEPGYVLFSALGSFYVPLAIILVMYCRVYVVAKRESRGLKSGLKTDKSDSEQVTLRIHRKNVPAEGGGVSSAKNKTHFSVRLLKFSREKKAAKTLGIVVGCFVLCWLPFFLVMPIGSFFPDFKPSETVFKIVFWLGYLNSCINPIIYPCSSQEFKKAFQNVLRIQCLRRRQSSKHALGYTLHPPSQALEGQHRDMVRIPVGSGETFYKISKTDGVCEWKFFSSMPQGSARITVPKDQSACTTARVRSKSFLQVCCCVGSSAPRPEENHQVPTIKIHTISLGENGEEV
The experiment can be described thus: Inhibition of [3H]prazosin binding at alpha-1 adrenergic receptor in rat brain cortical membranes. Format: cell membranes, Membrane. In a few lines:
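Membranes from Sprague-Dawley rat cortex, sucrose/Tris homogenate washed three times. Assayed in 140 mM NaCl/5 mM MgCl2/50 mM Tris-HCl pH 7.4. 200 µg protein incubated with 0.8 nM [3H]prazosin; 10 µM phentolamine defined nonspecific binding. Nine concentrations in duplicate; IC50 from sigmoidal fit.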

Glutamate NMDA receptor; Grin1/Grin2c, sequence (Q00961 whole entry, other chains not shown): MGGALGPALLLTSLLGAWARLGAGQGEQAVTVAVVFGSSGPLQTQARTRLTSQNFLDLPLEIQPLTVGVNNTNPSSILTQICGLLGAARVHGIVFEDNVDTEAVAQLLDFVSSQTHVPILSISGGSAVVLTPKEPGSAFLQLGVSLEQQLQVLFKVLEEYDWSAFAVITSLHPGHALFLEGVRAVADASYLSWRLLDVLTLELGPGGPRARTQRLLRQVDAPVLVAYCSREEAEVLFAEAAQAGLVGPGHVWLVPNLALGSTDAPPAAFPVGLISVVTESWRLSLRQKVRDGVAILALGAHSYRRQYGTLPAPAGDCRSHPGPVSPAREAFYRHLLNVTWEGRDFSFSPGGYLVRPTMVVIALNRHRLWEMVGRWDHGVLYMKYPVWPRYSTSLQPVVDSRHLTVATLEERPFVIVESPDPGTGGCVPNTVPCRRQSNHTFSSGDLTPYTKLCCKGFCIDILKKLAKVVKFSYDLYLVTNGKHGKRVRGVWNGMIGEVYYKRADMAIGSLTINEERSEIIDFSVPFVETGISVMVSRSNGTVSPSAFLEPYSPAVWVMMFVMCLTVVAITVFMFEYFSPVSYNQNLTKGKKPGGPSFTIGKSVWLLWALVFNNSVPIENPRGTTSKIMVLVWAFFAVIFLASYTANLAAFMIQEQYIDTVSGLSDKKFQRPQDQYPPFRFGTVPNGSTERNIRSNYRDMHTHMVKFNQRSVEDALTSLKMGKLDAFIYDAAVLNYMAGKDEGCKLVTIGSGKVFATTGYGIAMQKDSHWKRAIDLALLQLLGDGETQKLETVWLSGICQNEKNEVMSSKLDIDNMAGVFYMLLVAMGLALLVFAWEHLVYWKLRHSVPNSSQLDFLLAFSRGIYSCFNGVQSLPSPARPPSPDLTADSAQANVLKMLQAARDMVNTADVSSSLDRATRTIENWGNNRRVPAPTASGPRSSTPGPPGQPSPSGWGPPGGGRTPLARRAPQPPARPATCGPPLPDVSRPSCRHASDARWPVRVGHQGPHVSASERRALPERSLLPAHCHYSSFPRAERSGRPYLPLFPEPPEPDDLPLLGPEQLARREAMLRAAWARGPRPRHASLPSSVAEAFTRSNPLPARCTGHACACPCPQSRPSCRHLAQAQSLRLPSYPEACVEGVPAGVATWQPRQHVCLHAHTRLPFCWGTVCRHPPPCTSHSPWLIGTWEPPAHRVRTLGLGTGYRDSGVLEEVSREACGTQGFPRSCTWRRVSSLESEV
Glutamate NMDA receptor; Grin1/Grin2b, sequence (Q00960 whole entry, other chains not shown): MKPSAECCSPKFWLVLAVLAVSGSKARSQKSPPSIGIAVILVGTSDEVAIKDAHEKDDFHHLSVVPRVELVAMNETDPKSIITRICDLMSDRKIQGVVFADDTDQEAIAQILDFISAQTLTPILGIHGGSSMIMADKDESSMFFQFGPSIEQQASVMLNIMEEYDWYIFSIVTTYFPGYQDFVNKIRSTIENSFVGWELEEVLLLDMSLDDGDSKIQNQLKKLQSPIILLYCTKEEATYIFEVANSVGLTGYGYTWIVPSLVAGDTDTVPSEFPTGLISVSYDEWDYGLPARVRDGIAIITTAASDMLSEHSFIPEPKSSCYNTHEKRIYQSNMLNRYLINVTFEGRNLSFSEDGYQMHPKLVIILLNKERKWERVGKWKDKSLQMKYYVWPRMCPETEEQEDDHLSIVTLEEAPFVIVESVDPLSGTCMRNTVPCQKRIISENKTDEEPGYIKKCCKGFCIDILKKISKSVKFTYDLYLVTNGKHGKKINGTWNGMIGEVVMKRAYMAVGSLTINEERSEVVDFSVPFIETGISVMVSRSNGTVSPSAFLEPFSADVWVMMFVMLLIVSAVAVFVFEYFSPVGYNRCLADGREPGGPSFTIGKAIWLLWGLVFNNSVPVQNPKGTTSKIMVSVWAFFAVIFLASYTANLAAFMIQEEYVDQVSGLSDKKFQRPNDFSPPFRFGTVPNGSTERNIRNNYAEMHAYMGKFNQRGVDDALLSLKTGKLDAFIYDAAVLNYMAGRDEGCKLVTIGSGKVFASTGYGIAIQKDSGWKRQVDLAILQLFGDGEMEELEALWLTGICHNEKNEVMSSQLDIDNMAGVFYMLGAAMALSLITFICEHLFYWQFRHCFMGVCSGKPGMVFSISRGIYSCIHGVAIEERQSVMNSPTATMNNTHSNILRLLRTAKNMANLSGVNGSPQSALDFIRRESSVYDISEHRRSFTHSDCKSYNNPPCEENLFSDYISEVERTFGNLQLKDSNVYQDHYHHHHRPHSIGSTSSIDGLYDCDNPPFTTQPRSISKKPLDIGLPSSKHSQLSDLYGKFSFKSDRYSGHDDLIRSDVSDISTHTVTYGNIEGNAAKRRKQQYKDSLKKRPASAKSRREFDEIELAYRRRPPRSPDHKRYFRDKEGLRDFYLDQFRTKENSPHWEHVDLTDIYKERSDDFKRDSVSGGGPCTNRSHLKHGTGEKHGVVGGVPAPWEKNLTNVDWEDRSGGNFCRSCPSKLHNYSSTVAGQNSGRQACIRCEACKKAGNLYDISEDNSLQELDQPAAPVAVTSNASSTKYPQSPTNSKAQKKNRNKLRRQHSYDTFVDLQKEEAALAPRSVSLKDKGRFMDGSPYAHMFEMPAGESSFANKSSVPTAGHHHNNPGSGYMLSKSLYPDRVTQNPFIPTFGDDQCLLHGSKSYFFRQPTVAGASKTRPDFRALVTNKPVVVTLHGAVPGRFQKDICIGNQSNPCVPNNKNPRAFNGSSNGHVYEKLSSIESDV
Glutamate NMDA receptor; Grin1/Grin2a, sequence (Q00959 whole entry, other chains not shown): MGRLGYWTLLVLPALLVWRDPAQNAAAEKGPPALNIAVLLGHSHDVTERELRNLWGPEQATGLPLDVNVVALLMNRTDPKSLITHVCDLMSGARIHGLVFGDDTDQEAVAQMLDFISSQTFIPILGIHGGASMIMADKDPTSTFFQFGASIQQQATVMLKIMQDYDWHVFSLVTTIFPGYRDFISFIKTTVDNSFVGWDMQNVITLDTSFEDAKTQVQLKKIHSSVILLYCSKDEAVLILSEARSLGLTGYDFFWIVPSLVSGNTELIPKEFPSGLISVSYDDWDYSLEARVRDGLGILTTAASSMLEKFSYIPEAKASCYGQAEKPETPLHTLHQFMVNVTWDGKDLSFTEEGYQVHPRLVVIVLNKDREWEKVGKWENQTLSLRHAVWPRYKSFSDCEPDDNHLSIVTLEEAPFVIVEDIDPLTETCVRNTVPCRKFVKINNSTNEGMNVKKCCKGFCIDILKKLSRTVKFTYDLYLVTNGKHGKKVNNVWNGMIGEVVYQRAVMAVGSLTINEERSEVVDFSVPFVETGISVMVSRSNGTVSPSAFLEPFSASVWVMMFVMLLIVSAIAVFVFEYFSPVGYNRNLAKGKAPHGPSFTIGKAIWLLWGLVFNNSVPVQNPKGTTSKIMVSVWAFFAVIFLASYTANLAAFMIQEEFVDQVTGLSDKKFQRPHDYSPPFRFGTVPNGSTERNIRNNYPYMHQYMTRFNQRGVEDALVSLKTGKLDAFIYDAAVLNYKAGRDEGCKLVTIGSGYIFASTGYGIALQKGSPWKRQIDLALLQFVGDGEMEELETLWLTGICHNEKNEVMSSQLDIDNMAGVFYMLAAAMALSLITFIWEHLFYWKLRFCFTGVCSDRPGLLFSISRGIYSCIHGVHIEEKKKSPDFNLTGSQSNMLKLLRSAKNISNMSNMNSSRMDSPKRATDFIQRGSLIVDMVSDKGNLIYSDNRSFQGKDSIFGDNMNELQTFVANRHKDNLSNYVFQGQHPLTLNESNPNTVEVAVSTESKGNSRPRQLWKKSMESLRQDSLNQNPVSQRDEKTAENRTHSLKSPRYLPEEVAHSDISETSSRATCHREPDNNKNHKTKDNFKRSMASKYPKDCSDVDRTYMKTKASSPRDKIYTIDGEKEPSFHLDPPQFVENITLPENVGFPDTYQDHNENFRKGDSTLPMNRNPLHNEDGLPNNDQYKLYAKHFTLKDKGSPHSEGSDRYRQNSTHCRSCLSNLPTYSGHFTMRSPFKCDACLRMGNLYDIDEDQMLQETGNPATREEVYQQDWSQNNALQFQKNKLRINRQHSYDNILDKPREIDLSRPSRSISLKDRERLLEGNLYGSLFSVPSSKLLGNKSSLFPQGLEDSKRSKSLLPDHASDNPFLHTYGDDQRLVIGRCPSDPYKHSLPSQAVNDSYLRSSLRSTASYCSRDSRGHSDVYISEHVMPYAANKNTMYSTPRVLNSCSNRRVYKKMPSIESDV
D(2) dopamine receptor, sequence (P61169 whole entry): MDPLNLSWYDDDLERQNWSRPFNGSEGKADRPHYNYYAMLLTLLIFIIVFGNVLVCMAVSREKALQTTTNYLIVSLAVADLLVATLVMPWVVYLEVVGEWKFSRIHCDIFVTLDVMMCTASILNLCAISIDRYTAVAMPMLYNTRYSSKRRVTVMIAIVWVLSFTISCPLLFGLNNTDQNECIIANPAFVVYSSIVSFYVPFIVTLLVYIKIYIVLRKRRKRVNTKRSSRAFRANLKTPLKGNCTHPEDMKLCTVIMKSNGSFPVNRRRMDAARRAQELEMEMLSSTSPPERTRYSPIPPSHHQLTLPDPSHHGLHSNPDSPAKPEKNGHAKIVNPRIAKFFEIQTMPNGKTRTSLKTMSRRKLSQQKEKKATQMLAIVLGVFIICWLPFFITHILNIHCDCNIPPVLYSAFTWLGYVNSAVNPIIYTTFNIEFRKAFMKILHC

In general, IC50 refers to the midpoint of a concentration-inhibition curve. Read a low IC50 as higher potency. As to `Oc1ccc(C2CCN(CCOCc3ccccc3)CC2)cc1`, the IC50 in experiment [1] is over 100 µM; in experiment [2], 59 µM; in experiment [3], 0.019 µM.
Taken in the same sequence, the figures for `CCCCN1CCC(c2ccc(O)cc2)CC1` were over 100 µM, over 100 µM and 61 µM.
For the compound `Oc1ccc(CC2CCN(CCCCc3ccccc3)CC2)cc1`, the IC50 in experiment [1] is over 100 µM; in experiment [2], over 100 µM; in experiment [3], 0.071 µM.
For orientation: ED50 means the dose at which the effect has come halfway, by size or by number of responders. In the case of `Br.Oc1ccc(C2CCN(CCCCc3ccccc3)CC2)cc1`, the IC50 in experiment [1] was over 100 µM; in experiment [2] it was over 100 µM; on D(2) dopamine receptor, 1.2 µM; in experiment [4] it was 0.54 µM; in experiment [3] it was 0.022 µM. Further, in the experiment filed under Mus musculus, the ED50 was determined as 0.23 mg/kg.
On to `COc1ccc(C2CCN(CCCCc3ccccc3)CC2)cc1.Cl`, for which the IC50 in experiment [1] is over 100 µM; in experiment [2] it was over 100 µM; at D(2) dopamine receptor, 0.41 µM; in experiment [4] it was 1.7 µM; in experiment [3], over 100 µM. The same compound registered an ED50 in the experiment listed under Mus musculus of 0.56 mg/kg.
Consider `Oc1ccc(C2CCN(CCCCCc3ccccc3)CC2)cc1`, for which the IC50 was over 100 µM in experiment [1], over 100 µM in experiment [2] and 0.075 µM in experiment [3].
`Oc1ccc(C2=CCN(CCCCc3ccccc3)CC2)cc1`: the IC50 in experiment [1] was over 100 µM; in experiment [2], over 100 µM; in experiment [3], 0.011 µM.
Take `Oc1ccc(C2CCN(CCCc3ccccc3)CC2)cc1`: the IC50 in experiment [1] is over 100 µM; in experiment [2], 51 µM; in experiment [3], 0.074 µM.
Taken in the same sequence, the figures for `Oc1ccc(CCCCN2CCC(c3ccccc3)CC2)cc1` were over 100 µM, 43 µM and 0.23 µM.
With `Oc1ccc(C2(O)CCN(CCCCc3ccccc3)CC2)cc1`, the IC50 in experiment [1] was over 100 µM; in experiment [2], 62 µM; at D(2) dopamine receptor, 22 µM; in experiment [4], 2.2 µM; in experiment [3], 0.012 µM. The same compound registered an ED50 in the experiment filed under Mus musculus of 2.3 mg/kg.
Take `Oc1ccc(CC2CCN(CCCc3ccccc3)CC2)cc1`: the IC50 was over 100 µM in experiment [1], over 100 µM in experiment [2] and 0.059 µM in experiment [3].
Consider `Oc1ccc(C2CCN(CCCCCc3ccccc3)C2)cc1` (stereo not drawn), for which the IC50 was over 100 µM in experiment [1], 41 µM in experiment [2] and 0.017 µM in experiment [3].
Consider `Oc1ccc(C2CCN(CCCCc3ccccc3)C2)cc1` (stereo not drawn), for which the IC50 was over 100 µM in experiment [1], 52 µM in experiment [2] and 0.13 µM in experiment [3].
With `Oc1ccc(C2CCN(CC(O)CCc3ccccc3)CC2)cc1` (stereo not drawn), the IC50 in experiment [1] is over 100 µM; in experiment [2] it was over 100 µM; on D(2) dopamine receptor it was 5.9 µM; in experiment [4], 1.4 µM; in experiment [3], 0.019 µM. The same compound came in with an ED50 in the experiment listed under Mus musculus of 0.46 mg/kg.
Consider `Oc1ccc(C2(O)CCN(CC(O)CCc3ccccc3)CC2)cc1` (stereo not drawn), for which the IC50 in experiment [1] was over 100 µM; on D(2) dopamine receptor it was 105 µM; in experiment [4], 14 µM; in experiment [3] it was 0.026 µM. The compound also yielded an ED50 in the experiment filed under Mus musculus of 5.7 mg/kg.
In the case of `c1ccc(CCCCN2CCC(c3ccccc3)CC2)cc1`, the IC50 in experiment [1] was over 100 µM; in experiment [2] it was over 100 µM; in experiment [3], 2.2 µM.
Take `Oc1ccc(CC2CCN(CCC#Cc3ccccc3)CC2)cc1`: the IC50 was over 100 µM in experiment [1], over 100 µM in experiment [2] and 0.8 µM in experiment [3].
Consider `Oc1ccc(CC2CCN(CC#Cc3ccccc3)CC2)cc1`, for which the half-inhibitory concentration (IC50) in experiment [1] is over 100 µM; in experiment [2], over 100 µM; in experiment [3], 0.18 µM.
